{"source": "ChEMBL document CHEMBL1148487", "about": "“Chemical and functional identification and characterization of novel sulfated alpha-conotoxins from the cone snail Conus anemone” (J Med Chem, 2004)", "key": {"[1]": {"assay": "Inhibition ratio of rat alpha 3 beta 2 nicotinic acetylcholine receptor (nAChR) to that of at alpha 7 nicotinic acetylcholine receptor (nAChR)"}, "[2]": {"molecular_target": "Neuronal acetylcholine receptor; alpha3/beta2 (Rattus norvegicus, UniProt P04757+P12390)", "sequence (P04757 whole entry)": "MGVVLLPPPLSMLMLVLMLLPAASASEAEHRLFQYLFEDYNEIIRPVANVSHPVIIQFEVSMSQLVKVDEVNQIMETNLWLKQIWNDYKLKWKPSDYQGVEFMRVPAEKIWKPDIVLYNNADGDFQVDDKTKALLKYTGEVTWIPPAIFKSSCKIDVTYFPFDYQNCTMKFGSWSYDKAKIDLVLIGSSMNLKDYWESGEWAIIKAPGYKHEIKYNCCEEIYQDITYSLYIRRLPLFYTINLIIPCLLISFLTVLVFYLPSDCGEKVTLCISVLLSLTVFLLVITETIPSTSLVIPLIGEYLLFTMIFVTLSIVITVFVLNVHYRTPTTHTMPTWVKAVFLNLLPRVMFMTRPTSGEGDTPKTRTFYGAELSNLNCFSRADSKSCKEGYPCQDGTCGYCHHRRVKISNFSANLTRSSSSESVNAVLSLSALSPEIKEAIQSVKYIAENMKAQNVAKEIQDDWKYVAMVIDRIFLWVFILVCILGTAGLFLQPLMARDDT", "sequence (P12390 whole entry)": "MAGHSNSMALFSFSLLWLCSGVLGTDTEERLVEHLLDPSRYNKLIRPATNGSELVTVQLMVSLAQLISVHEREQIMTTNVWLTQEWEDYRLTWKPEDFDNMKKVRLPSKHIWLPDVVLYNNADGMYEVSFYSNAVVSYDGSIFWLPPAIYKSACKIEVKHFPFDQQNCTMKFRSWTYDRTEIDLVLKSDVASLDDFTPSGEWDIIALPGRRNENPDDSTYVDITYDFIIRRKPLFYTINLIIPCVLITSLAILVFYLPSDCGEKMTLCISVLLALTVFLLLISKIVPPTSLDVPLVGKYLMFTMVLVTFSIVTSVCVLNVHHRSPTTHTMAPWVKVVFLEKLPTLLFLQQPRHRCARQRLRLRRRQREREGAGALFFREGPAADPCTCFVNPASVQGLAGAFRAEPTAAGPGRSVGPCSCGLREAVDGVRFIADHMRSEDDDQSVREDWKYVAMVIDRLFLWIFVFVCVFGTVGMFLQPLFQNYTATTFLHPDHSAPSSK", "assay": "Inhibition of rat Nicotinic acetylcholine receptor alpha3-beta2 expressed in Xenopus Oocytes", "type": "cell-based", "method_in_brief": "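Rat nAChR subunit cRNAs (50 nL, 5–50 ng/µL) injected into Xenopus oocytes, kept at 19 °C in ND96 pH 7.4 with gentamycin; two-electrode voltage clamp at −70 mV, 2–10 days post-injection. Peptide added to static bath, 3–10 min before agonist; sub-1 nM also perfused 10–15 min. IC50 from fitted concentration–response curves with Hill slope.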"}}, "note": "Residues, ends and D or L forms follow the SMILES beside them."}
{"smiles": "CC[C@H](C)[C@H](N)C(=O)N[C@@H](CCCN=C(N)N)C(=O)N[C@@H](CC(=O)O)C(=O)N[C@@H](CC(C(=O)O)C(=O)O)C(=O)N[C@@H](CS)C(=O)N[C@@H](CS)C(=O)N[C@@H](CO)C(=O)N[C@@H](CC(N)=O)C(=O)N1CCC[C@H]1C(=O)N[C@@H](C)C(=O)N[C@@H](CS)C(=O)N[C@@H](CCCN=C(N)N)C(=O)N[C@H](C(=O)N[C@@H](CC(N)=O)C(=O)N[C@@H](CC(N)=O)C(=O)N1C[C@H](O)C[C@H]1C(=O)N[C@@H](Cc1c[nH]cn1)C(=O)N[C@H](C(=O)N[C@@H](CS)C(N)=O)C(C)C)C(C)C", "note": "(HELM PEPTIDE1{I.R.D.[O=C(O)C(C[C@H](N[*:1])C(=O)[*:2])C(=O)O].C.C.S.N.P.A.C.R.V.N.N.[Hyp].H.V.C.[am]}$$$$V2.0)", "values": [{"measurement": "Ratio", "setting": "[1]", "value": 0.2}, {"measurement": "IC50", "setting": "[2]", "value": 0.01, "unit": "µM"}]}
{"smiles": "CC(C)C[C@@H](NC(=O)[C@@H](CO)NC(=O)[C@@H](CS)NC(=O)[C@@H](CS)NC(=O)CN)C(=O)N1CCC[C@H]1C(=O)N1CCC[C@H]1C(=O)N[C@@H](CS)C(=O)N[C@@H](C)C(=O)N[C@@H](C)C(=O)N[C@@H](CC(N)=O)C(=O)N[C@@H](CC(N)=O)C(=O)N1CCC[C@@H]1C(=O)N[C@@H](CC(=O)O)C(=O)N[C@@H](Cc1ccc(S)cc1)C(=O)N[C@@H](CS)C(N)=O", "values": [{"measurement": "Ratio", "setting": "[1]", "value": 0.04}, {"measurement": "IC50", "setting": "[2]", "value": 0.0096, "unit": "µM"}]}
{"smiles": "CC(C)C[C@@H](NC(=O)[C@@H](CO)NC(=O)[C@@H](CS)NC(=O)[C@@H](CS)NC(=O)CN)C(=O)N1CCC[C@H]1C(=O)N1CCC[C@H]1C(=O)N[C@@H](CS)C(=O)N[C@@H](C)C(=O)N[C@@H](C)C(=O)N[C@@H](CC(N)=O)C(=O)N[C@@H](CC(N)=O)C(=O)N1CCC[C@@H]1C(=O)N[C@@H](CC(=O)O)C(=O)N[C@@H](Cc1ccc(O)cc1)C(=O)N[C@@H](CS)C(N)=O", "values": [{"measurement": "Ratio", "setting": "[1]", "value": 7.9}, {"measurement": "IC50", "setting": "[2]", "value": 0.099, "unit": "µM"}]}
